# Measured values pooled from the literature.
# CASP3: Caspase-3 (CASP3, Homo sapiens, UniProt P42574)
# SMO D473H: Protein smoothened (SMO, Homo sapiens, UniProt Q99835, D473H)
# CAMK4: Calcium/calmodulin-dependent protein kinase type IV (CAMK4, Homo sapiens, UniProt Q16566)
SMILES,target,test,setting,quantity,result
Cc1ncc(C)n2nc(/C=C/c3nc(N4CCCC4)cc(N4CCOCC4)n3)nc12,CASP3,"enzyme activity, inhibitor",10 µM,inhibition,0%
COc1cc(C(=O)NC(N)=Nc2ccc(C)c(NC(=O)c3ccc(-c4ccccc4)cc3)c2)cc(OC)c1OC,SMO D473H,"GTPγS binding, agonist, radiometric",cell membranes,Emax,-115%
O=C(Nc1cccnn1)N1CCN([C@@H]2CCOc3cc(C(F)(F)F)ccc32)CC1,CASP3,"cell-free assay, inhibitor",20 µM,inhibition,1%
COc1ncccc1-c1cnn2ccc(N3CCN(C(=O)OC(C)C)CC3)nc12,CAMK4,"binding, competition with immobilised ligand",1 µM,remaining binding,100%
Nc1ncc(-c2nc(N3CCOCC3)nc(N3CCOCC3)n2)c(C(F)F)n1,CAMK4,"binding, competition with immobilised ligand",10 µM,remaining binding,66%
Cc1cnc(-c2cc(N3CCN(C(=O)CCS(C)(=O)=O)CC3)ncc2Cl)c(C)c1,SMO D473H,"GTPγS binding, agonist, radiometric",cell membranes,Emax,-76.3%
CC(=O)N[C@@H](CC(=O)O)C(=O)N[C@@H](CC(N)=O)C(=O)N[C@@H](CC(C)C)C(=O)N[C@H](C=O)CC(=O)O,CASP3,"enzyme activity, inhibitor",1 nM,inhibition,10%
CCN(CC)CCCC[C@H](NC(=O)[C@H](CC(C)C)NC(=O)[C@H](C)NC(=O)[C@H](Cc1ccccc1)NC(=O)c1ccc(C(C)(C)C)cc1)C(=O)N[C@@H](CO)C(=O)OC,"Histone-lysine N-methyltransferase 2A (KMT2A, Homo sapiens, UniProt Q03164)","thermal stability, DSF",25 µM,ΔTm,0.04 °C
Cc1nn(C)cc1-c1nc2c(N3CCN(Cc4ccc(Cl)cc4)CC3)c(Cl)cnc2[nH]1,"Mitogen-activated protein kinase 15 (MAPK15, Homo sapiens, UniProt Q8TD08)","binding, competition with immobilised ligand",1 µM,remaining binding,8.2%
C#Cc1n[nH]c2c(-c3cn(C(C)c4ccccn4)c(=O)[nH]c3=O)cc(F)cc12 (centres unmarked),"AP2-associated protein kinase 1 (AAK1, Homo sapiens, UniProt Q2M2I8)","enzyme activity, inhibitor",1 µM,inhibition,4.8%
CC1=C2C[C@H]3[C@@H](CC=C4C[C@@H](O)CC[C@@]43C)[C@@H]2CC[C@]12O[C@@H]1C[C@H](C)CN[C@H]1[C@H]2C,"Protein smoothened (SMO, Homo sapiens, UniProt Q99835)","GTPγS binding, agonist, radiometric",cell membranes,Emax,-99.2%
